Assay outcomes: PubChem, The Scripps Research Institute Molecular Screening Center
A selection: hits, their analogues and other compounds. The true share with any hit is near 1.6%.
LEDGF integ inh – blockers of LEDGF/p75-dependent integrase strand transfer – biochemical, TR-FRET, high throughput, primary screen; HIV-1 integrase (with human LEDGF/p75); TR-FRET IN-LEDGF/p75 DNA integration, Eu/Cy5; inhibition, % at 3.7 µM; 370,000 tested, 0.64% active;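 active means inhibition above the screen-wide mean plus 3 SD, cut at about 13% in these data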;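 further: signal is the Cy5 over europium emission ratio at 671 and 618 nm; 0% = plate median of compound wells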
TDP2 absorb – human TDP2 enzyme inhibitors, primary screen, biochemical, epi absorbance, recombinant enzyme; T5PNP hydrolysis, p-nitrophenol absorbance 415 nm; inhibition, % at 12.8 µM; 370,000 tested, 0.34% active;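 active means inhibition above the mean of all tested compounds plus 3 SD, set per campaign, cut at about 25% in these data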;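 further: 0% = DMSO with enzyme and 100% = buffer with substrate but no TDP2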
Target sequence (O95551 whole entry, looked up): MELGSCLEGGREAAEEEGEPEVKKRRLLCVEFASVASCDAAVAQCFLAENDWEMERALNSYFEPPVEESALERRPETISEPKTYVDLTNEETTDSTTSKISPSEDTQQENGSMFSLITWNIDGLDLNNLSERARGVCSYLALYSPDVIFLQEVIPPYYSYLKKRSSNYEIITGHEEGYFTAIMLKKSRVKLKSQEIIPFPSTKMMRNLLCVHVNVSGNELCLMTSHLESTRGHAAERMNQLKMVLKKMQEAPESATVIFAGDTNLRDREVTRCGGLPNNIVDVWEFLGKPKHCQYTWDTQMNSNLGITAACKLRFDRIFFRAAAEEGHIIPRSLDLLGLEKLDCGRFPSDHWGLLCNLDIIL
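System: recombinant human TDP2 / Amount: 120 nM TDP2 per well / Also added: 5 mM T5PNP chromogenic substrate / Doses: 12.8 µM single point, 1% DMSO / Incubation: 2 h at 37 °C / Detection: p-Nitrophenol epi absorbance / Evaluation: % inhibition relative to enzyme-containing and enzyme-free wells / Repeats: singlicate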
MBD2 DNA inh – inhibitors of MBD2 binding to methylated DNA, primary screen, biochemical, TR-FRET, DNA-binding domain, human; MBD2 binding to methylated oligonucleotide; inhibition, % at 4.4 µM; Methyl-CpG-binding domain protein 2 (Homo sapiens), Q9UBB5; 370,000 tested, 0.31% active; in the data active means inhibition above about 13%
UHRF1 binding – UHRF1 methylated DNA binding inhibitors, primary screen, counter-screen for MBD2 inhibitor project, biochemical, TR-FRET, human UHRF1, single concentration. UHRF1 binding to methylated oligo. 370,000 tested, 0.75% active. E3 ubiquitin-protein ligase UHRF1 (Homo sapiens), Q96T88. inhibition, % at 4.4 µM; in the data active means inhibition above about 21%;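 further: UHRF1 SRA domain binding a hemimethylated CpG hairpin DNA probe; 0% = median of test compound wells and 100% = reference inhibitor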
UHRF1 DNA bind – UHRF1 methylated DNA binding inhibitors, counter-screen for MBD2 inhibitor project, biochemical, TR-FRET, human UHRF1; shares compounds with MBD2 DNA inh; 1,000 tested, 25% active; AID 720530, 2013; UHRF1 binding to methylated oligonucleotide; inhibition, % at 4.4 µM; in the data active means inhibition above about 21%;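 further: UHRF1 SRA domain binding a labeled hemimethylated CpG hairpin DNA; 0% = vehicle only and 100% = reference inhibitor with vehicle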
MBD2 DBD conf – inhibitors of MBD2 binding to methylated DNA, confirmation, biochemical, TR-FRET, DNA-binding domain, human; shares compounds with MBD2 DNA inh; TR-FRET MBD2-DBD binding to methylated oligonucleotide; inhibition, % at 4.4 µM; 1,000 tested, 26% active; AID 720531, 2013
TDP2 inh conf – human TDP2 enzyme inhibitors, retest, confirmation, biochemical, epi absorbance, recombinant enzyme; shares compounds with TDP2 absorb; absorbance read-out; inhibition, % at 12.8 µM; 1,100 tested, 22% active; AID 743263, 2014; in the data active means inhibition above about 25%;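 further: 0% = vehicle with enzyme and 100% = no enzyme buffer only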
IN multimer up – HIV-1 IN multimer formation enhancers, counter-screen for LEDGF/p75 integration inhibitor project, biochemical, TR-FRET | shares compounds with LEDGF integ inh | activation, % at 7.7 µM | TR-FRET HIV-1 integrase multimerization | 2,000 tested, 17% active; in the data active means activation above about 8.9%
TRFRET interf – TR-FRET optical interference artefacts, confirmation, artefact control for LEDGF/p75-dependent integration inhibitor project, biochemical, HIV-1 IN multimerization | 2,000 tested, under 10 active | inhibition, % at 7.7 µM | TR-FRET optical interference counterscreen | shares compounds with LEDGF integ inh;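 active means inhibition above the mean over all tested compounds plus 3 SD, which no compound reached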;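 further: 0% = integrase with antibodies and DMSO and 100% = antibodies without integrase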
IN-LEDGF confirm – inhibitors of HIV-1 IN-LEDGF/p75 DNA integration, confirmation, biochemical, TR-FRET; shares compounds with LEDGF integ inh; 2,000 tested, 36% active; TR-FRET LEDGF/p75-dependent HIV-1 integration; inhibition, % at 3.7 µM
Active calls of the source: *. Unless noted, no stated cut-off is given here; in the data, active means inhibition above about 14%; inactive means the rest.

What do the screens show for `COc1cc(/C=C2\C(=O)N(c3ccc(NC(C)=O)cc3)N=C2c2ccccc2)ccc1O`?
LEDGF integ inh: 44*; TDP2 absorb: 54*; MBD2 DNA inh: 8; UHRF1 binding: 18; TDP2 inh conf: 12; IN multimer up: 4; TRFRET interf: -21; IN-LEDGF confirm: -1

Results for CCCn1nc2cc(C(=O)NCc3ccc(OC)cc3)ccc2c1OCC ?
LEDGF integ inh: 12; TDP2 absorb: 38*; MBD2 DNA inh: 14*; UHRF1 binding: 29*; UHRF1 DNA bind: 6; MBD2 DBD conf: 4; TDP2 inh conf: -3

Results for COc1ccc(C)cc1NC(=O)c1ccc2c(c1)OCO2 ?
LEDGF integ inh: -3; TDP2 absorb: -1; MBD2 DNA inh: 3; UHRF1 binding: -1

What do the screens show for `c1coc(-c2nnc(-c3ccco3)nn2)c1`?
LEDGF integ inh: 61*; TDP2 absorb: 10; MBD2 DNA inh: 33*; UHRF1 binding: 77*; UHRF1 DNA bind: 77*; MBD2 DBD conf: 35*; IN multimer up: 11*; TRFRET interf: -58; IN-LEDGF confirm: 86*

What do the screens show for `CN1C(=O)[C@@](O)(c2cccn2C)c2cc(Cl)ccc21`?
LEDGF integ inh: 0; TDP2 absorb: 1; MBD2 DNA inh: 5; UHRF1 binding: 1

How did CCCNC1=C(N(C(C)=O)c2cccc(F)c2)C(=O)c2ccccc2C1=O do in these assays?
LEDGF integ inh: 17*; TDP2 absorb: 26*; MBD2 DNA inh: -12; UHRF1 binding: 1; TDP2 inh conf: 25*; IN multimer up: -3; TRFRET interf: 9; IN-LEDGF confirm: 14*

How did CCc1cccc(NC(=S)Nc2cccc3ccccc23)c1 do in these assays?
LEDGF integ inh: -1; TDP2 absorb: -6; MBD2 DNA inh: -7; UHRF1 binding: -5

How did O=C1NNC(c2ccccc2)=N/C1=C\c1ccco1 do in these assays?
LEDGF integ inh: 6; TDP2 absorb: -9; MBD2 DNA inh: 1; UHRF1 binding: -3

What do the screens show for `CCNC(=O)Nc1nc2ccccc2s1`?
LEDGF integ inh: 3; TDP2 absorb: -1; MBD2 DNA inh: -4; UHRF1 binding: 1
